Test results as given in ChEMBL document CHEMBL1144515, “Synthesis, in vitro evaluation, and SAR studies of a potential antichagasic 1H-pyrazolo[3,4-b]pyridine series” (Bioorg Med Chem, 2007).
In brackets after ≈: the same amount, converted by molar mass.

Test system: Trypanosoma cruzi
Experiment: Antiparasitic activity against Trypanosoma cruzei Y blood stream trypomastigotes
Assay type: functional, organism-based
In short: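 Mouse infected blood diluted with healthy mouse blood and fetal bovine serum to about 106 trypomastigotes/mL; compounds from DMSO stocks added at final 10, 100, 250, 500 and 1000 µg/mL. Incubated 4 °C, 24 h with constant shaking; untreated and crystal violet-treated controls; triplicate. Trypomastigotes counted, % lysis versus untreated; IC50 taken as 50% activity concentration.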

IC50 | Compound
260 µg/mL (≈ 551 µM) | Cc1nn(-c2ccccc2)c2nc(-c3ccc(C#N)cc3)cc(C(=O)N/N=C\c3ccc(O)cc3)c12
108 µg/mL (≈ 212 µM) | Cc1nn(-c2ccccc2)c2nc(-c3ccc(Cl)cc3)cc(C(=O)N/N=C\c3ccc([N+](=O)[O-])cc3)c12
> 1500 µg/mL | COc1ccc(-c2cc(C(=O)N/N=C\c3ccc([N+](=O)[O-])cc3)c3c(C)nn(-c4ccccc4)c3n2)cc1
378 µg/mL (≈ 797 µM) | Cc1nn(-c2ccccc2)c2nc(-c3ccc(C#N)cc3)cc(C(=O)N/N=C\c3ccc(F)cc3)c12
95.3 µg/mL (≈ 200 µM) | Cc1nn(-c2ccccc2)c2nc(-c3ccccc3)cc(C(=O)N/N=C\c3ccc([N+](=O)[O-])cc3)c12
1460 µg/mL (≈ 3050 µM) | COc1ccc(-c2cc(C(=O)N/N=C\c3ccc(F)cc3)c3c(C)nn(-c4ccccc4)c3n2)cc1
197 µg/mL (≈ 407 µM) | Cc1nn(-c2ccccc2)c2nc(-c3ccc(Cl)cc3)cc(C(=O)N/N=C\c3ccc(F)cc3)c12
39.3 µg/mL (≈ 79.6 µM) | CCOc1ccc(-c2cc(C(=O)N/N=C\c3ccc(F)cc3)c3c(C)nn(-c4ccccc4)c3n2)cc1
37.3 µg/mL (≈ 74.4 µM) | Cc1nn(-c2ccccc2)c2nc(-c3ccc(C#N)cc3)cc(C(=O)N/N=C\c3ccc([N+](=O)[O-])cc3)c12
332 µg/mL (≈ 694 µM) | COc1ccc(-c2cc(C(=O)N/N=C\c3ccc(O)cc3)c3c(C)nn(-c4ccccc4)c3n2)cc1
170 µg/mL (≈ 345 µM) | CCOc1ccc(-c2cc(C(=O)N/N=C\c3ccc(O)cc3)c3c(C)nn(-c4ccccc4)c3n2)cc1
1180 µg/mL (≈ 2260 µM) | CCOc1ccc(-c2cc(C(=O)N/N=C\c3ccc([N+](=O)[O-])cc3)c3c(C)nn(-c4ccccc4)c3n2)cc1

Second part, the compound before the results:

Compound | IC50
COc1ccc(-c2cc(C(=O)NN)c3c(C)nn(-c4ccccc4)c3n2)cc1 | 781 µg/mL (≈ 2090 µM)
Cc1nn(-c2ccccc2)c2nc(-c3ccc(Cl)cc3)cc(C(=O)NN)c12 | 211 µg/mL (≈ 558 µM)
Cc1nn(-c2ccccc2)c2nc(-c3ccc(Cl)cc3)cc(C(=O)N/N=C\c3ccc(O)cc3)c12 | 71.8 µg/mL (≈ 149 µM)
CCOc1ccc(-c2cc(C(=O)NN)c3c(C)nn(-c4ccccc4)c3n2)cc1 | 439 µg/mL (≈ 1130 µM)
Cc1nn(-c2ccccc2)c2nc(-c3ccccc3)cc(C(=O)NN)c12 | 782 µg/mL (≈ 2280 µM)
Cc1nn(-c2ccccc2)c2nc(-c3ccc([N+](=O)[O-])cc3)cc(C(=O)NN)c12 | 533 µg/mL (≈ 1370 µM)
Cc1nn(-c2ccccc2)c2nc(-c3ccccc3)cc(C(=O)N/N=C\c3ccc(O)cc3)c12 | 1.9 µg/mL (≈ 4.25 µM)
Cc1nn(-c2ccccc2)c2nc(-c3ccc(C#N)cc3)cc(C(=O)NN)c12 | 341 µg/mL (≈ 926 µM)
Cc1nn(-c2ccccc2)c2nc(-c3ccccc3)cc(C(=O)N/N=C\c3ccc(F)cc3)c12 | 88.9 µg/mL (≈ 198 µM)
Cc1nn(-c2ccccc2)c2nc(-c3ccccc3)cc(C(=O)N/N=C\c3ccccc3)c12 | 205 µg/mL (≈ 476 µM)
